As usually defined, the pIC50 is −log10 of the IC50, conventionally taken in molar units. By half-life is commonly meant how long it takes for the measured level to halve.

Among the data in ChEMBL document CHEMBL4609990, “Design and synthesis of cyanamides as potent and selective N-acylethanolamine acid amidase inhibitors” (Bioorg Med Chem, 2020) are IC50, Ratio and half-life values, retold here.

pIC50: −log10 of the molar value.

In data set [1] the target is T1, N-acylethanolamine-hydrolyzing acid amidase (Homo sapiens, UniProt Q02083).
T1 sequence (Q02083 whole entry): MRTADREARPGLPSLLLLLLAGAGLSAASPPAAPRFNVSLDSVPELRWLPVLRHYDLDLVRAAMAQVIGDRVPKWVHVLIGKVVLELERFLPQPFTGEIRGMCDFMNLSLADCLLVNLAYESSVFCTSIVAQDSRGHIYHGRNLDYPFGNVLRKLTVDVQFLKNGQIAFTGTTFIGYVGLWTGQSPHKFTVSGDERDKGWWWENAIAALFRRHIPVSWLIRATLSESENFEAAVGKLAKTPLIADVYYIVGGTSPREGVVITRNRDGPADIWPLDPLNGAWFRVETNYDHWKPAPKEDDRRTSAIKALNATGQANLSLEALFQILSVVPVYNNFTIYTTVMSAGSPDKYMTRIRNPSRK
Briefly: Inhibition of activated human NAAA using fluorogenic PAMCA and N-4-methylcoumarin as substrate incubated for 90 mins by fluorescence based assay. A digest of the protocol: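 Purified activated hNAAA (final 0.25 µg/mL) in 100 mM citrate-phosphate pH 4.5, 3 mM DTT, 0.1% Triton X-100, 0.05% BSA, 150 mM NaCl; compound in DMSO preincubated 90 min at room temperature. PAMCA added (final 5 µM), reaction at 37 °C for 90 min, fluorescence ex 360/em 460 nm read every 10 min. RFU converted to AMC via AMC standard curve. IC50 from eight concentrations, triplicate.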

Data set [2] concerns the target T2, N-acylethanolamine-hydrolyzing acid amidase (Homo sapiens) (UniProt Q02083).
T2 sequence (whole entry): T1 sequence (Q02083 whole entry)
Briefly: Irreversible inhibition of activated human NAAA assessed as ratio of Kinact/Ki using fluorogenic PAMCA and N-4-methylcoumarin as substrate.

Data set [3] deals with T3, Fatty-acid amide hydrolase 1 (Homo sapiens, UniProt O00519).
T3 sequence (O00519 whole entry): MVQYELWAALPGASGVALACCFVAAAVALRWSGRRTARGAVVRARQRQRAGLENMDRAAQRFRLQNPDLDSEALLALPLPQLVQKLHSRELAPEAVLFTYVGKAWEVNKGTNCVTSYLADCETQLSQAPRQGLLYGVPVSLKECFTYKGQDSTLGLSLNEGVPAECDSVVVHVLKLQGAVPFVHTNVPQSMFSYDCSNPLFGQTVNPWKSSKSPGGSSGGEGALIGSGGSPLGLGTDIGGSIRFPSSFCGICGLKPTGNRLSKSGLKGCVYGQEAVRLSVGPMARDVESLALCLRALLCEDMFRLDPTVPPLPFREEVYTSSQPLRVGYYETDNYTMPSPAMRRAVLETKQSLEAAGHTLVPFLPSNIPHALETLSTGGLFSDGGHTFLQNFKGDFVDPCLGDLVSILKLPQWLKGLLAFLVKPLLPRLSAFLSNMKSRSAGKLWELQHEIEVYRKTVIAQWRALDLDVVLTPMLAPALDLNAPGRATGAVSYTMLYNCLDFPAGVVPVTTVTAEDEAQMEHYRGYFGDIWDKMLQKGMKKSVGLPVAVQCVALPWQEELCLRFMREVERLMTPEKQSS
Briefly: Inhibition of recombinant human FAAH expressed in Escherichia coli using fluorogenic AAMCA as substrate by fluorimetric assay. A digest of the protocol:
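Human recombinant FAAH expressed in E. coli and purified; fluorometric assay with arachidonoyl 7-amino-4-methylcoumarin amide (AAMCA) as substrate; IC50 by curve fitting, or percent inhibition at 1 µM.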

Data set [4] in a line: Half life in human liver microsomes at 1 uM in presence of NADPH by LC-MS/MS. The following applies: liver microsomes.
Data set [5] can be described thus: Half life in human plasma by HPLC analysis.

As to `COc1ccncc1-c1ccc(COC2CN(C#N)C2)cc1`, the pIC50 in data set [1] was 7.40.

With `COc1ccc(-c2ccc(COC3CN(C#N)C3)cc2)cc1`, in data set [1], the pIC50 is 9.03. Also, the Ratio in data set [2] was determined as 3.25 ×10⁶ /M/s.

With `N#Cc1ccc(-c2cc(Oc3ccccc3)ccc2COC2CN(C#N)C2)cc1`, the pIC50 in data set [1] was 8.60.

`N#CN1CC(OCc2ccc(Oc3ccccc3)cc2Br)C1` had a pIC50 in data set [1] of 8.99.

In data set [1], `Cn1nccc1-c1ccc(C(OC2CN(C#N)C2)c2ccccc2)cc1` (stereo not given) showed a pIC50 of 7.13.

Consider `COc1ccc(-c2ccc(COC3(c4cccnc4)CN(C#N)C3)c(F)c2)cc1F`, for which the pIC50 in data set [3] was 8.70; in data set [1] it was 8.34.

As for `CN(Cc1ccc(-c2ccccc2)cc1)C1CN(C#N)C1`, the pIC50 in data set [1] is 7.68. For the same compound, the half-life at 1 µM in data set [4] was 0.188 h.

In turn, `N#CN1CC(OCc2ccc(-c3ccccc3)cc2)C1` had a pIC50 in data set [1] of 8.55. Further, the Ratio in data set [2] was 3.03 ×10⁶ /M/s.

`N#CN1CC(OCc2ccc(-c3cccc(OCc4ccccc4)c3)cc2)C1`: the negative-log IC50 (pIC50) in data set [1] is 8.85.

In data set [1], `N#CN1CC(COCc2ccc(-c3ccccc3)cc2)C1` had a pIC50 of 8.47. In addition, the Ratio in data set [2] came to 3.04 ×10⁶ /M/s.

In turn, `COc1ccccc1-c1cc(Oc2ccccc2)ccc1COC1CN(C#N)C1` had a pIC50 in data set [1] of 7.63.

With `COc1cccc(-c2ccc(COC3CN(C#N)C3)c(C(F)(F)F)c2)c1`, the pIC50 in data set [1] was 9.07. Besides, in data set [2], the Ratio was 1.4 ×10⁶ /M/s.

In the case of `N#Cc1ccccc1-c1cc(Oc2ccccc2)ccc1COC1CN(C#N)C1`, in data set [1], the pIC50 was 8.18.

In data set [1], `Cc1ccc(-c2ccc(COC3CN(C#N)C3)cc2)cc1` showed a pIC50 of 9.34. Besides, in data set [2], the Ratio was found to be 2.24 ×10⁶ /M/s.

In turn, `N#CN1CC(OCc2ccc(Oc3ccccc3)cc2)C1` had a pIC50 in data set [1] of 8.96. Also, the Ratio in data set [2] was determined as 1.33 ×10⁶ /M/s.

Take `N#CN1CC(OCc2ccc(-c3ccc(F)cc3)cc2)C1`: in data set [1], the pIC50 was 9.17. Further, the Ratio in data set [2] amounted to 2.09 ×10⁶ /M/s.

`COc1ccc(-c2cc(Oc3ccccc3)ccc2COC2CN(C#N)C2)cc1`: the pIC50 in data set [1] is 8.24.

In the case of `COc1cccc(-c2ccc(COC3CN(C#N)C3)c(OC)c2)c1`, the negative logarithm of the IC50 (pIC50) in data set [1] was 8.55.

Turning to `N#CN1CC[C@H](OCc2ccc(-c3ccccc3)cc2)C1`, the pIC50 in data set [1] is 6.50.

In turn, `N#CN1CC(Oc2ccc(-c3ccccc3)cc2)C1` had a pIC50 in data set [1] of 7.54.

With `N#CN1CC(OCc2ccc(-c3cccnc3)cc2)C1`, the pIC50 in data set [1] is 7.92.

For `COc1ccc(-c2ccc(COC3(C4CC4)CN(C#N)C3)c(F)c2)cc1F`, the pIC50 in data set [3] was 9.00; in data set [1] it was 9.46. The same compound came in with a half-life in data set [5] of 2.12 h.

`COc1cccc(-c2ccc(C(OC3CN(C#N)C3)c3ccccc3)cc2)c1` (stereo not given) gave a pIC50 in data set [1] of 7.94.

Consider `COc1cccc(-c2ccc(COC3CN(C#N)C3)cc2)c1OC`, for which the negative-log IC50 (pIC50) in data set [1] was 9.06. For the same compound, in data set [2], the Ratio was 8.4 ×10⁶ /M/s.

The compound `COc1ncccc1-c1ccc(COC2CN(C#N)C2)cc1` showed a pIC50 in data set [1] of 8.24.

For `N#CN1CC(OCc2ccc(Oc3ccccc3)cc2-c2ccccc2)C1`, the pIC50 in data set [1] is 8.07.

The compound `COc1cccc(OC)c1-c1ccc(COC2CN(C#N)C2)cc1` gave a pIC50 in data set [1] of 7.17.

Turning to `N#CN1CC[C@@H](OCc2ccc(-c3ccccc3)cc2)C1`, the pIC50 in data set [1] is 7.58.
